From PubChem
NALP1 inh: inhibitors of NALP1 inflammasome in yeast. S. cerevisiae NALP1/ASC/caspase-1 growth, X-gal OD620, 72 h. inhibition, % at 10 µM. actives 0.61% (n = 280,000); in the data active means inhibition mostly above about 24%, no sharp cut-off; inactive means mostly below about 32%
PolyA inh: inhibitors of polyadenylation in S. cerevisiae; actives 0.02% (n = 300,000); AID 1875; activity score, % at 12 µM; S. cerevisiae SKY197-pL101 polyadenylation reporter, beta-gal luminescence; efflux-impaired pdr1/pdr3 knockout yeast; score 100 = 6 SD above DMSO;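 active means lowest replicate activity score at least 50, where 100 means six control SD above control mean; inconclusive means lowest score under 50 but half or more replicates reach 50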;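 further: yeast exposed to compound for 9 h at 30 °C; higher score means more reporter readthrough which indicates perturbed polyadenylation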
T cruzi inh: blocks replication of Trypanosoma cruzi; T. cruzi beta-gal in NIH3T3, luminescence, 90 h; inhibition, % (test concentration not listed); actives 1.4% (n = 300,000); AID 1885;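 active means mean inhibition across valid replicates above about 55%, limit read from the data; inconclusive means mean below that limit but half or more replicates reach it; inactive means mean below it, under half of replicates reach it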;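 further: signal also drops with host cell toxicity which is not excluded here; 0% = plate median of DMSO wells and 100% = zero luminescence signal; higher percent means less beta-gal luminescence so fewer parasites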
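Test system: β-gal T. cruzi (Tulahuen C4) inside NIH/3T3 cells / Quantity: 5,000 cells/well / Measured by: luminescence from GalScreen with 0.05% NP40, read after 60 min / Medium: DMEM plus 2% FBS / Measure: parasite load inhibition, % / Reagent: Tulahuen C4 trypomastigotes, 5000/well / Schedule: co-culture of at least 90 h after 3 h attachment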
Calb FLC: affects C. albicans growth with fluconazole; AID 1979; C. albicans CaCi-2 + fluconazole, Alamar Blue growth, 48 h; actives 0.57% (n = 300,000); growth inhibition, % (test concentration not listed);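 active means growth inhibition above about 58% in most replicates, limit read from the data, passing the limit was not always enough; inconclusive means exactly half the replicates above a set limit; inactive means most replicates below a set limit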;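 further: all wells also contain fluconazole at 8 µg/ml as a sub-toxic cotreatment; 0% = median of DMSO wells and 100% = median of geldanamycin control wells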
Lmaj promast: reduces viability of Leishmania major promastigotes; inhibition, % at 10 µM; actives 9% (n = 200,000); resazurin fluorescence viability; in the data active means inhibition above about 50%;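 further: promastigotes grown with compound for 44 hours at 28 °C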
NALP3 yeast inh: NALP3 inhibition in yeast; AID 2825; actives 0.39% (n = 330,000); inhibition, % at 10 µM; Yeast reconstituted NLRP3/ASC/caspase-1, beta-gal luminescence, 24 h;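 active means inhibition of 50% or more; inactive means inhibition below 50%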;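 further: plate controls were induced DMSO wells for no effect and uninduced yeast grown without galactose for full effect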
Lmaj promast 1uM: blocks Leishmania major promastigote growth at 1 uM, repeat screen; shares compounds with Lmaj promast; L. major promastigote growth, resazurin fluorescence, 48 h; inhibition, % at 1 µM; actives 13% (n = 1,100);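 active means inhibition above about 50% in both repeat tests, limit read from the data; inconclusive means one repeat under the set limit, the other over it; inactive means both repeats under the set limit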
* marks the source's active call; other numbers are inactive results; u = inconclusive; x = not tested or not shown. This excerpt belongs to a sample that is enriched for hits.

SMILES	NALP1 inh	PolyA inh	T cruzi inh	Calb FLC	Lmaj promast	NALP3 yeast inh	Lmaj promast 1uM
Cc1ccc(-c2nnc(Sc3nc4ccccc4o3)c3ccccc23)cc1	14	-8	13	4	76*	29	9
CCOC(=O)c1oc2cccc(OCC(O)CNC(C)C)c2c1C (stereo unspecified)	-3	8	23	-45	101*	12	-11
COc1ccc(NC(=S)NNC(=O)Cn2nc(C(F)F)cc2C(F)F)cc1	19	22	-4	-12	-6	24	x
CN(Cc1ccccc1)C(=O)CSc1n[nH]c(N)n1	-1	-4	-9	5	x	17	x
Clc1ccc2[nH]c3c(c2c1)CCc1cn[nH]c1-3	0	-15	6	u	54*	12	-9
O=C1OC(Nc2ccc3c(c2)OCO3)c2ccccc21 (stereo unspecified)	-12	14	3	-1	60*	23	-7
CN1CCC(N(C)C(=O)COc2ccc(S(=O)(=O)N3CCOCC3)cc2)CC1	14	-4	33	6	3	20	x
COc1ccc(NS(=O)(=O)c2cc(NC(=O)c3nc4nc(C)cc(C)n4n3)ccc2C)cc1	-4	x	x	-22	72*	-9	10
CC(=O)NCCCNS(=O)(=O)c1ccc(C)cc1	-9	-2	-7	-9	-3	15	x
O=C(NCC1CCCO1)c1ccc(OC2CCN(C(=O)C3CC3)CC2)cc1 (stereo unspecified)	-3	2	-6	8	-5	1	x
CC(=O)Oc1c(C)cc(O)c2ccccc12	-4	8	7	1	82*	6	2
Cc1cc(C)cc(N=Cc2ccc([N+](=O)[O-])s2)c1	34	6	37	u	100*	19	13
Cc1ccc(-c2nc(CSCC(=O)NCCN3CCN(Cc4ccccc4)CC3)c(C)o2)cc1	11	-5	8	-15	52*	19	-26
COc1ccc2c(c1)c1ncnc(N3CCN(Cc4ccc5c(c4)OCO5)CC3)c1n2C	20	x	x	x	24	x	x
COC(=O)CNc1nc(-c2ccccc2F)nc2ccccc12	19	-25	11	1	59*	30	56*
COc1c(/C=N/NC(N)=S)c(C)nn1-c1ccccc1	22	11	0	-4	58*	11	-6
Cc1ccc(S(=O)(=O)Nc2ccccc2C(N)=O)cc1	25	0	6	7	-2	-3	x
Cc1nc(-c2ccccc2)sc1-c1nc(-c2ccncc2)ncc1S(=O)(=O)c1ccccc1	17	-24	23	14	58*	10	18
Cc1cc(C)c2ccc3c(C)c(C)nc3c2[nH]1	9	x	x	-35	56*	19	40
CN1CCN(CCC(=O)N/N=C/c2cc([N+](=O)[O-])ccc2OC(F)F)CC1	11	-7	9	-20	-2	20	x
CC(C)C(=O)NC(c1ccco1)c1c(O)ccc2ccccc12 (stereo unspecified)	-4	7	9	-5	29	-3	x
CC1=C(OC(=O)C(C)(C)C)C(C)(C)C(c2ccccc2)OC1=O (stereo unspecified)	34	-13	0	32	55*	15	0
COc1ccc(CNS(=O)(=O)c2c(C(=O)N3CCCCC3)c(C)n(C)c2C)cc1	2	-5	-2	11	x	25	x
Cc1nn(C2CCCO2)c(=O)nc1N (stereo unspecified)	-23	9	4	-8	2	6	x
O=c1[nH]cc([N+](=O)[O-])cc1Br	14	-2	-13	34	61*	6	-5
SMILES	NALP1 inh	PolyA inh	T cruzi inh	Calb FLC	Lmaj promast	NALP3 yeast inh	Lmaj promast 1uM
O=C(/C=C/c1ccccc1)CC(O)(c1ccccc1)C(F)(F)F (stereo unspecified)	9	-45	5	-1	100*	42	76*
CCc1nn(CC(=O)NCCN2CCN(C)CC2)c(=O)c2cc3c(OC)cccc3n12	7	5	19	-4	x	-8	x
CC1(C)OC(=O)N(c2ccccc2)C12C=Cc1c(ccc3ccccc13)O2 (stereo unspecified)	23	-57	15	5	83*	-2	-12
O=C(COC(=O)[C@H](Cc1ccccc1)N1C(=O)c2ccccc2C1=O)Nc1ccc2c(c1)OCO2	8	-5	5	-2	99*	11	-11
Cc1noc(C)c1S(=O)(=O)N(C)C[C@H]1Oc2ccc(NS(=O)(=O)c3cn(C)cn3)cc2C(=O)N([C@H](C)CO)C[C@@H]1C	x	x	x	x	x	7	x
Nc1cccc2nc3ccccc3cc12	-2	-3	43	x	101*	1	79*
CCn1c2ccccc2c2cc(/C(C)=N/O)ccc21	-30	-6	-3	-4	69*	14	-15
CC(C)(C)C1CCC2(CC1)Nc1cccc3cccc(c13)N2	30	2	8	36	100*	16	64*
COc1cc2c(cc1OC)CN(C(=O)c1ccc(Cl)c(S(=O)(=O)N3CCCC3)c1)CC2	x	x	x	x	x	5	x
CC(=O)Nc1ccc(-n2nnnc2SCC(=O)NCc2cccs2)cc1	-3	-9	-3	-5	5	23	x
CC1(C)CN(c2ccccc2)N(C(=O)c2ccc(C#N)cc2)C1=O	-12	14	x	85*	54*	6	-16
O=C1C2CCCCC2C(=O)N1c1ccc(S(=O)(=O)Nc2ncccn2)cc1 (stereo unspecified)	9	24	-16	-4	x	-3	x
C/C(=N\Nc1cc(C)nc(-c2ccccc2)n1)c1cccc([N+](=O)[O-])c1	-12	-46	40	-9	4	14	x
O=C(CSc1nc2ccccc2[nH]1)c1ccccc1F	20	5	-3	1	x	14	x
COc1ccc(NS(=O)(=O)c2cc(C)ccc2NC(=O)c2cc(C)oc2C)cc1	4	-13	27	9	52*	8	19
Cc1cc(C)cc(NC(=O)CN2CCC(NC(=O)Cc3ccccc3)CC2)c1	22	3	20	-12	2	8	x
Cc1cccc(N2CCN(C(=O)[C@H](C)N3C(=O)C4CC=CCC4C3=O)CC2)c1C (stereo partly specified)	x	x	x	x	x	4	x
CC1=C(C(=O)Nc2ccccc2)C2(CCCCC2)C(C#N)=C(S)N1	-9	8	5	2	-4	9	x
CCCCn1cnc2c(c(-c3ccccc3)c(-c3ccccc3)n2Cc2ccco2)c1=N	23	-18	51	-5	x	20	x
COc1ccc(CC(=O)N2CCN=C2SCc2cccc([N+](=O)[O-])c2)cc1	-18	-8	2	7	15	9	x
